Source: ChEMBL document CHEMBL4725488, “Dual-Stage Picolinic Acid-Derived Inhibitors of Toxoplasma gondii” (ACS Med Chem Lett, 2020)
In brackets after ≈: the same amount, converted by molar mass. Activity calls are given as the source filed them. No cut-off for these calls is given here.

Key:
Toxoplasma gondii [1] = assay: Antiparasitic activity against Toxoplasma gondii ME49 tachyzoites infected in human HFF-1 cells assessed as inhibition of parasitic growth preincubated for 48 hrs followed by [5,6-3H]uracil addition and measured after 24 hrs by liquid scintillation counting analysis; assay type: functional, organism-based
Method in brief: (§1)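 HFF host cells harbouring tachyzoites, or bradyzoites differentiated in vitro by base-mediated maturation, were exposed to compounds in dose–response format. EC50 was the concentration inhibiting 50% of parasites. Tested at least in triplicate (n ≥ 3) unless noted, some in duplicate (n = 2).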

Toxoplasma gondii [2] = assay: Antiparasitic activity against Toxoplasma gondii ME49 bradyzoite infected in human HFF-1 cells assessed as inhibition of parasitic growth preincubated for 48 hrs followed by [5,6-3H]uracil addition and measured after 24 hrs by liquid scintillation counting analysis; assay type: functional, organism-based; method in brief: as §1
[3] = (§2) Cytotoxicity against HFF cells assessed as reduction in cell viability incubated for 72 hrs by Cell titer assay; assay type: cell-based; conditions: human, HFF cells
Method in brief: (§3)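 Uninfected HFF cells exposed to compounds for 72 h. CC50 is the concentration that cuts cell viability by 50%. At least triplicate (n ≥ 3) unless noted, some in duplicate.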

[4] = Selectivity index, ratio of CC50 for human HFF cells to EC50 for Toxoplasma gondii ME49 tachyzoites infected in human HFF cells; assay type: toxicity, cell-based
Method in brief: (§4)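 Selectivity index computed as CC50 in uninfected HFF cells (72 h exposure) divided by EC50 for the bradyzoite or tachyzoite growth assay run in the same HFF line.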

[5] = Selectivity index, ratio of CC50 for human HFF cells to EC50 for Toxoplasma gondii ME49 bradyzoite infected in human HFF cells; assay type: toxicity, cell-based; method in brief: as §4
[6] = Lipophilicity log D of compound at pH 7.4; assay type: physicochemical; conditions: buffer
Method in brief: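 LogD at pH 7.4, determined experimentally.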

[7] = Kinetic aqueous solubility of the compound in pH 7.4; assay type: physicochemical; conditions: buffer, read-out: Kinetic_solubility
Method in brief: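 Kinetic aqueous solubility measured at pH 7.4.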

[8] = Stability in CD-1 mouse liver microsomes assessed as parent compound remaining measured after 60 mins by LC-MS method; assay type: ADME, Microsome; conditions: for remaining at 1 h: CD-1, mouse, liver microsomes, read-out: Stabilty; for Stabilty: mouse, microsomes, 1 h
Method in brief: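 Mouse microsomes, reported as percent parent compound remaining after 1 h.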

[9] = Stability in CD-1 mouse plasma assessed as parent compound remaining measured after 60 mins by LC-MS/MS method; assay type: ADME, cell-free; conditions: for remaining at 1 h: CD-1, mouse, read-out: Stabilty
Method in brief: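 Mouse plasma, reported as percent parent compound remaining after 1 h.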

[10] = Permeability of compound by PAMPA-BBB assay; assay type: ADME; conditions: read-out: permeability
Method in brief: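 Blood–brain barrier PAMPA, with permeability reported as Pe (10–6 cm/s).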

[11] = molecular target: T1, Hexokinase (Toxoplasma gondii) (UniProt Q969A8); assay: Inhibition of hexokinase in Toxoplasma gondii ME49 infected human HFF cells assessed as 13C6-glucose-6-phosphate treated at 6 x EC50 4 hrs postinfection for 5 hrs media changed with [13C6]-glucose; assay type: cell-based
T1 sequence (whole entry): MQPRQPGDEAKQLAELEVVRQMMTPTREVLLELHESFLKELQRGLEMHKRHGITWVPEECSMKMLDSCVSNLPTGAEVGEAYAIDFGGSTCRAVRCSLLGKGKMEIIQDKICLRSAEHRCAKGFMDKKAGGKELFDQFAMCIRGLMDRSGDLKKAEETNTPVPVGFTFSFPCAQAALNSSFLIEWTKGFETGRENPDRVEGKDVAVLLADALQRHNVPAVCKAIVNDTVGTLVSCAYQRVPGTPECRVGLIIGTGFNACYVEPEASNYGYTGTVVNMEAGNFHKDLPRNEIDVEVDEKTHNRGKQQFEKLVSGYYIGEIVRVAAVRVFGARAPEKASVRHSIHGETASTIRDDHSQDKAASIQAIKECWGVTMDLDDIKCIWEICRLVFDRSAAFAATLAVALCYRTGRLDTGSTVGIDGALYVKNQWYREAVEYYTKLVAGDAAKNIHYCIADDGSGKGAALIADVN
Method in brief: (§5)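 Infected HFF cells were treated 4 h postinfection with DMSO or compound (2 or 6 × EC50). After 5 h the medium was switched to glucose-free RPMI with 13C6-glucose and labelled for 10 min. Samples were rapidly quenched, processed and analysed by broad-spectrum mass spectrometry for 13C6-glucose-6-phosphate (hexokinase product) against DMSO.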

[12] = molecular target: T1, Hexokinase (Toxoplasma gondii); assay: Inhibition of hexokinase in Toxoplasma gondii ME49 infected human HFF cells assessed as 13C6-glucose-6-phosphate treated at 2 x EC50 4 hrs postinfection for 5 hrs media changed with [13C6]-glucose; assay type: cell-based; method in brief: as §5
Toxoplasma gondii [13] = assay: Ex vivo inhibition of Toxoplasma gondii ME49 bradyzoite isolated from 30 days post infection brain of C57BL/6J mouse transferred to human HFF cells after 3 days using anti-BAG1 by fluorescence assay; assay type: functional; conditions: time 72.0 hrs
Method in brief: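 Bradyzoites were harvested from brains of four infected mice 30+ days after infection, purified and transferred to HFF cells. Compound was added at 1, 3 or 6 × EC50 and incubated 3 days against a DMSO control. Monolayers were fixed, labelled with anti-BAG1 antibody against a bradyzoite-specific antigen, and imaged by fluorescence.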

HFF = assay: as §2; assay type: cell-based; conditions: human, hff, 72 h; method in brief: as §3
[14] = Protein binding in male Balb/c mouse at 15 mg/kg, ip; assay type: ADME, organism-based; conditions: plasma, read-out: PB (converted)
[15] = Ratio of AUC in brain to plasma in male Balb/c mouse at 15 mg/kg, ip; assay type: ADME, organism-based; conditions: read-out: BPR
Method in brief: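 Male BALB/c mice given a single 15 mg/kg ip injection as a clear solution of the sodium salt. Plasma sampled at 30 min and 2 h after dosing, brain at 2 h. Terminal mean AUC to 2 h determined for plasma (ng/mL) and brain (ng/g). Brain-to-plasma ratio taken from these AUCs.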

[16] = Concentration at 2 hrs in male Balb/c mouse brain at 15 mg/kg, ip; conditions: in vivo
[17] = Plasma concentration at 2 hrs in male Balb/c mouse plasma at 15 mg/kg, ip; conditions: in vivo
[18] = HFF cells, read-out: Selectivity ratio

Row | SMILES | EC50 (Toxoplasma gondii [1]; Toxoplasma gondii, ME49, HFF-1) | EC50 (Toxoplasma gondii [2]; Toxoplasma gondii, ME49, HFF-1) | CC50 at 72 h [3] | selectivity ratio [4, 18] | selectivity ratio [5, 18] | also measured
1 | COc1ccc(C(=O)Nc2cc(Cl)cnc2C(=O)O)cc1 | 7100 nM | 2410 nM | > 50000 nM | > 7 | – | selectivity ratio ([5]; HFF cells, read-out: Selectivity Index): > 20.7
2 | CC(C)(C)c1ccc(C(=O)Nc2cc(Cl)ncc2C(=O)O)cc1 | > 10000 nM | > 10000 nM | 23600 nM | – | > 10 | –
3 | COC(=O)c1ncc(Cl)cc1NC(=O)c1ccc(C(C)(C)C)cc1 | 430 nM | 570 nM | > 50000 nM | > 116 | > 87.7 | logD ([6]; read-out: logD): 5.3; solubility kinetic [7]: < 1.6 µM; remaining at 1 h [8]: 2.7%; remaining at 1 h [9]: 24.7%
4 | COc1cccc(C(=O)Nc2cc(Cl)cnc2C(=O)O)c1 | 1820 nM | 6200 nM | > 50000 nM | > 27.5 | > 8.1 | –
5 | COC(=O)c1cnc(Cl)cc1NC(=O)c1ccc(C(C)(C)C)cc1 | 1690 nM | > 10000 nM | > 50000 nM | > 29.6 | > 10 | –
6 | CC(C)(C)c1ccc(C(=O)Nc2cc(Cl)cnc2C(=O)O)cc1 [listing 1 of 2 here] | 240 nM | 350 nM | 2500 nM | 10.4 | 7.1 | logD ([6]; read-out: logD): 2.7; solubility kinetic [7]: 33 µM (≈ 11 µg/mL); Stabilty [8]: 75.4%; remaining at 1 h [9]: 98.4%; Papp [10]: 6.9 ×10⁻⁶ cm/s
7 | CC(C)(C)c1ccc(C(=O)Nc2cc(Cl)cnc2-c2nnn[nH]2)cc1 | 800 nM | 2450 nM | 1200 nM | 1.5 | 0.5 | –
8 | CC(C)(C)c1ccc(C(=O)Nc2cc(Cl)c(Br)nc2C(=O)O)cc1 | 3850 nM | 4090 nM | > 50000 nM | > 13 | > 12.2 | –
9 | O=C(Nc1cc(Cl)cnc1C(=O)O)c1ccccc1 | 2420 nM | 4470 nM | > 50000 nM | > 20.7 | > 11.2 | –
10 | CC(C)(C)c1ccc(C(=O)Nc2cc(Cl)cnc2C(N)=O)cc1 | > 10000 nM | > 10000 nM | > 50000 nM | – | > 50 | –
11 | Cc1ccc(C(=O)Nc2cc(Cl)cnc2C(=O)O)cc1 | 1480 nM | 1100 nM | 18200 nM | 12.3 | 16.5 | –
12 | CC(C)(C)c1ccc(C(=O)Nc2cccnc2C(=O)O)cc1 | 1110 nM | 2160 nM | 9000 nM | 8.1 | 4.2 | –
13 | CC(C)(C)c1ccc(C(=O)Nc2cc(Cl)c(-c3ccccc3)cc2C(=O)O)cc1 | 460 nM | 990 nM | > 50000 nM | – | – | logD ([6]; read-out: logD): 5.4; solubility kinetic [7]: 2.7 µM (≈ 1.1 µg/mL); remaining at 1 h [8]: 69.2%; remaining at 1 h [9]: 100%
14 | CC(C)(C)c1ccc(C(=O)Nc2cc(Cl)c(-c3ccccc3)nc2C(=O)O)cc1 | 560 nM | 410 nM | 48200 nM | 86.1 | 118 | logD ([6]; read-out: logD): 3.9; solubility kinetic [7]: 6.4 µM (≈ 2.62 µg/mL); remaining at 1 h [8]: 85.1%; remaining at 1 h [9]: 97.1%; Papp [10]: 5.4 ×10⁻⁶ cm/s
15 | CC(C)(C)c1ccc(C(=O)Nc2cc(Cl)cnc2C(=O)O)cc1 [listing 2 of 2 here] | – | – | – | – | – | inhibition [11]: inactive; inhibition [12]: inactive; inhibition (Toxoplasma gondii [13]): Active
16 | CC(C)(C)c1ccc(C(=O)Nc2ccc(Br)nc2C(=O)O)cc1 | 5140 nM | 3960 nM | > 50000 nM | > 9.7 | > 12.6 | –
17 | CC(C)(C)c1ccc(C(=O)Nc2cc(Cl)cnc2C(=O)[O-])cc1.[Na+] | – | – | – | – | – | EC50 (Toxoplasma gondii [1]; hff-1): 320 nM; EC50 (Toxoplasma gondii [2]; hff-1): 230 nM; CC50 (HFF): 2100 nM; selectivity ratio [4]: 6.6; logD [6]: 2.6; solubility kinetic [7]: 164 µM; Stabilty [8]: 100%; Stabilty ([9]; mouse, 1 h): 88.1%; fraction unbound [14]: 0.005; Kp [15]: 0.1; selectivity ratio [5]: 9.1; brain concentration at 2 h [16]: 816 ng/g; plasma concentration at 2 h [17]: 7883 ng/mL
18 | COc1ccccc1C(=O)Nc1cc(Cl)cnc1C(=O)O | 3500 nM | 4900 nM | > 50000 nM | > 14.3 | > 10.2 | –
